Reference: ChEMBL document CHEMBL1136237, “2-piperidin-4-yl-benzimidazoles with broad spectrum antibacterial activities” (2003)
Converted amounts (≈) assume the structure as drawn.

Assays:
[1] = system: Enterococcus faecalis; assay: Antibacterial activity determined against Enterococcus faecalis ATCC 23241; assay type: functional
Outline: (§1)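 Broth microdilution: an overnight-culture bacterial suspension was added to compound in 2.5% DMSO in water, giving a final inoculum of about 10^2–10^3 CFU/well. Plates were incubated 20–24 h at 37 °C, and growth relative to a no-compound control was read as A595. MIC was given as a range: complete inhibition at the upper concentration, viable cells at the lower.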

[2] = system: Streptococcus pyogenes; assay: Antibacterial activity determined against gram-positive Streptococcus pyogenes 49399; assay type: functional; outline: as §1
[3] = system: Enterococcus faecalis; assay: Antibacterial activity determined against Enterococcus faecalis ATCC 49757; assay type: functional; outline: as §1
[4] = system: Proteus vulgaris; assay: Antibacterial activity determined against gram-negativeP. vulgaris 8427; assay type: functional; outline: as §1
[5] = system: Staphylococcus aureus; assay: Antibacterial activity determined against Staphylococcus aureus; assay type: functional; outline: as §1
[6] = system: Enterococcus hirae; assay: Antibacterial activity determined against gram-positive Enterococcus hirae 29212; assay type: functional; outline: as §1
[7] = system: Candida albicans; assay: Antifungal activity determined against Candida albicans 10231; assay type: functional
Outline: as §1, with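 “Candida albicans:” for “Broth microdilution:”, “yeast” for “bacterial”, “40–48” for “20–24”, “25” for “37”, “versus” for “relative to”, “higher” for “upper”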

[8] = system: Enterococcus faecalis; assay: Antibacterial activity determined against Enterococcus faecalis ATCC 828; assay type: functional; outline: as §1
[9] = system: Escherichia coli; assay: Antibacterial activity determined against gram-negativeE. coli 25922; assay type: functional; outline: as §1
[10] = system: Enterococcus faecalis; assay: Antibacterial activity determined against Enterococcus faecalis ATCC 4200; assay type: functional; outline: as §1
[11] = system: Pseudomonas aeruginosa; assay: Antibacterial activity determined against gram-negativeP. aeruginosa 25416; assay type: functional; outline: as §1
[12] = system: Enterococcus faecalis; assay: Antibacterial activity determined against Enterococcus faecalis ATCC 11823; assay type: functional; outline: as §1
[13] = system: Klebsiella pneumoniae; assay: Antibacterial activity determined against gram-negativeK. pneumoniae 13383; assay type: functional; outline: as §1
[14] = Inhibition of bacterial transcription/translation
[15] = system: Enterococcus faecium; assay: Antibacterial activity determined against Enterococcus faecium ATCC 882; assay type: functional; outline: as §1
[16] = system: Streptococcus pneumoniae; assay: Antibacterial activity determined against gram-positive Streptococcus pneumoniae 6303; assay type: functional; outline: as §1
[17] = system: Staphylococcus aureus; assay: Antibacterial activity determined against gram-positive Staphylococcus aureus 13709; assay type: functional; outline: as §1
[18] = system: Escherichia coli; assay: Antibacterial activity determined against Escherichia coli; assay type: functional; outline: as §1
[19] = system: Enterococcus faecium; assay: Antibacterial activity determined against Enterococcus faecium ATCC 6569; assay type: functional; outline: as §1
[20] = system: Enterococcus faecalis; assay: Anti-bacterial activity determined against Enterococcus faecalis ATCC 49757; assay type: functional; outline: as §1

`NCCNCc1ccc(Cn2c(C3CCNCC3)nc3cc(Cl)c(Cl)cc32)cc1` showed an MIC [1] of 12 µM (≈ 5.19 µg/mL), an MIC [2] of 6 µM (≈ 2.59 µg/mL) and an MIC [3] of 12 µM (≈ 5.19 µg/mL). It also gave an MIC [4] of 25 µM (≈ 10.8 µg/mL), an MIC [5] of 6 µM (≈ 2.59 µg/mL) and an MIC [6] of 3 µM (≈ 1.3 µg/mL). For the same molecule, the MIC [7] was > 100 µM, the MIC [8] was 12 µM (≈ 5.19 µg/mL) and the MIC [9] was 12 µM (≈ 5.19 µg/mL). For the same molecule, the MIC [10] was 12 µM (≈ 5.19 µg/mL), the MIC [11] was 12 µM (≈ 5.19 µg/mL) and the MIC [12] was 6 µM (≈ 2.59 µg/mL). For the same molecule, the MIC [13] was 12 µM (≈ 5.19 µg/mL), the IC50 [14] was 12 µM and the MIC [15] was 12 µM (≈ 5.19 µg/mL). The MIC [16] was 12 µM (≈ 5.19 µg/mL), the MIC [17] was 6 µM (≈ 2.59 µg/mL) and the MIC [18] was 12 µM (≈ 5.19 µg/mL). It also gave an MIC [19] of 6 µM (≈ 2.59 µg/mL).

Molecule `Clc1cc2nc(C3CCNCC3)n(Cc3ccc(CNCCCn4ccnc4)cc3)c2cc1Cl` has an MIC [1] of 12 µM (≈ 5.97 µg/mL), an MIC [20] of 12 µM (≈ 5.97 µg/mL) and an MIC [5] of 12 µM (≈ 5.97 µg/mL). The MIC [8] was 6 µM (≈ 2.98 µg/mL), the MIC [10] was 12 µM (≈ 5.97 µg/mL) and the MIC [12] was 6 µM (≈ 2.98 µg/mL). The IC50 [14] was > 100 µM, the MIC [15] was 12 µM (≈ 5.97 µg/mL) and the MIC [18] was 12 µM (≈ 5.97 µg/mL). It also gave an MIC [19] of 6 µM (≈ 2.98 µg/mL).

`CCCCCNCc1ccc(Cn2c(C3CCNCC3)nc3cc(Cl)c(Cl)cc32)cc1` showed an MIC [1] of 6 µM (≈ 2.76 µg/mL), an MIC [2] of 3 µM (≈ 1.38 µg/mL) and an MIC [3] of 6 µM (≈ 2.76 µg/mL). It also gave an MIC [4] of 25 µM (≈ 11.5 µg/mL), an MIC [5] of 6 µM (≈ 2.76 µg/mL) and an MIC [6] of 1 µM (≈ 0.459 µg/mL). For the same molecule, the MIC [7] was 50 µM (≈ 23 µg/mL), the MIC [8] was 6 µM (≈ 2.76 µg/mL) and the MIC [9] was 12 µM (≈ 5.51 µg/mL). For the same molecule, the MIC [10] was 6 µM (≈ 2.76 µg/mL), the MIC [11] was 25 µM (≈ 11.5 µg/mL) and the MIC [12] was 3 µM (≈ 1.38 µg/mL). The MIC [13] was 6 µM (≈ 2.76 µg/mL), the IC50 [14] was > 100 µM and the MIC [15] was 6 µM (≈ 2.76 µg/mL). The MIC [16] was 12 µM (≈ 5.51 µg/mL), the MIC [17] was 6 µM (≈ 2.76 µg/mL) and the MIC [18] was 12 µM (≈ 5.51 µg/mL). It also gave an MIC [19] of 3 µM (≈ 1.38 µg/mL).

In the case of `CCCCCCNCc1ccc(Cn2c(C3CCNCC3)nc3cc(Cl)c(Cl)cc32)cc1`, the MIC [1] is reported as 3 µM (≈ 1.42 µg/mL), the MIC [2] is reported as 3 µM (≈ 1.42 µg/mL) and the MIC [3] is reported as 3 µM (≈ 1.42 µg/mL). The MIC [4] was 12 µM (≈ 5.68 µg/mL), the MIC [5] was 3 µM (≈ 1.42 µg/mL) and the MIC [6] was 1 µM (≈ 0.473 µg/mL). It also gave an MIC [7] of 25 µM (≈ 11.8 µg/mL), an MIC [8] of 3 µM (≈ 1.42 µg/mL) and an MIC [9] of 6 µM (≈ 2.84 µg/mL). It also gave an MIC [10] of 3 µM (≈ 1.42 µg/mL), an MIC [11] of 25 µM (≈ 11.8 µg/mL) and an MIC [12] of 3 µM (≈ 1.42 µg/mL). For the same molecule, the MIC [13] was 6 µM (≈ 2.84 µg/mL), the IC50 [14] was > 100 µM and the MIC [15] was 3 µM (≈ 1.42 µg/mL). For the same molecule, the MIC [16] was 6 µM (≈ 2.84 µg/mL), the MIC [17] was 3 µM (≈ 1.42 µg/mL) and the MIC [18] was 6 µM (≈ 2.84 µg/mL). The MIC [19] was 3 µM (≈ 1.42 µg/mL).

Molecule `Clc1cc2nc(C3CCNCC3)n(Cc3ccc(CN4CCNCC4)cc3)c2cc1Cl` has an MIC [1] of 6 µM (≈ 2.75 µg/mL), an MIC [2] of 6 µM (≈ 2.75 µg/mL) and an MIC [3] of 12 µM (≈ 5.5 µg/mL). The MIC [4] was 12 µM (≈ 5.5 µg/mL), the MIC [5] was 6 µM (≈ 2.75 µg/mL) and the MIC [6] was 3 µM (≈ 1.38 µg/mL). The MIC [7] was 50 µM (≈ 22.9 µg/mL), the MIC [8] was 6 µM (≈ 2.75 µg/mL) and the MIC [9] was 12 µM (≈ 5.5 µg/mL). The MIC [10] was 12 µM (≈ 5.5 µg/mL), the MIC [11] was 12 µM (≈ 5.5 µg/mL) and the MIC [12] was 12 µM (≈ 5.5 µg/mL). For the same molecule, the MIC [13] was 6 µM (≈ 2.75 µg/mL), the IC50 [14] was > 100 µM and the MIC [15] was 6 µM (≈ 2.75 µg/mL). The MIC [16] was 12 µM (≈ 5.5 µg/mL), the MIC [17] was 6 µM (≈ 2.75 µg/mL) and the MIC [18] was 12 µM (≈ 5.5 µg/mL). It also gave an MIC [19] of 6 µM (≈ 2.75 µg/mL).
